Test results: the M2OR odorant receptor database
Substitutions are numbered along the chain they refer to.

Legend:
Conditions in all cases: stereoisomer not certain
OR4KH = system: T1, OR4KH
T1 sequence (whole entry): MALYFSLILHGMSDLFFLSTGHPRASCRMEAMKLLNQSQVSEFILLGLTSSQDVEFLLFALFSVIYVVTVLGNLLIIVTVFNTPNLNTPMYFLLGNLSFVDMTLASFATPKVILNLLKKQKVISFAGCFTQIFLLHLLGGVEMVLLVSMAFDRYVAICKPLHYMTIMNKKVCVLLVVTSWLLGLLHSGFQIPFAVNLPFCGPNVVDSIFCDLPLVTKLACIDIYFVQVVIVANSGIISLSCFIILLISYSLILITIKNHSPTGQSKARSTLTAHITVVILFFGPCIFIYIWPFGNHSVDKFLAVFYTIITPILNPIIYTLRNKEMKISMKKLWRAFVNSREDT
In short: (§1)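 Values were gathered from published papers (main text and supplementary material), with extra details requested from the original authors when needed, and checked for typos and inconsistencies. Each receptor–molecule pair is called responsive (active) if the original authors judged the measured signal statistically different from baseline, and non-responsive (inactive) otherwise. Assay methods varied by source, often transient mammalian cell-line luciferase assays. Recorded details include cell line, G-protein, co-transfected protein and tags.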

OR4L1 (Homo sapiens) = biological target: T2, OR4L1 (Homo sapiens) (UniProt Q8NH43)
T2 sequence (whole entry): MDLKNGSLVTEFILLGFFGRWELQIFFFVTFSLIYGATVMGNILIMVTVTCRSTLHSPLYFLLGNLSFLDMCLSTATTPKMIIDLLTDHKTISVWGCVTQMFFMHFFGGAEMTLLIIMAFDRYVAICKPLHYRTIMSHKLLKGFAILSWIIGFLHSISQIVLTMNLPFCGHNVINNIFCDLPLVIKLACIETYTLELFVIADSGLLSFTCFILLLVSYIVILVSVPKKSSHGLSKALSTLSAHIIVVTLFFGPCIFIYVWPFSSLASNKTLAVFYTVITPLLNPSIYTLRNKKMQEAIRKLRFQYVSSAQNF
In short: as §1

OR4L1 = system: T3, OR4L1
T3 sequence (whole entry): T2 sequence (whole entry) with R52S
In short: as §1

OR4M1 (Homo sapiens) = biological target: T4, OR4M1 (Homo sapiens) (UniProt Q8NGD0)
T4 sequence (whole entry): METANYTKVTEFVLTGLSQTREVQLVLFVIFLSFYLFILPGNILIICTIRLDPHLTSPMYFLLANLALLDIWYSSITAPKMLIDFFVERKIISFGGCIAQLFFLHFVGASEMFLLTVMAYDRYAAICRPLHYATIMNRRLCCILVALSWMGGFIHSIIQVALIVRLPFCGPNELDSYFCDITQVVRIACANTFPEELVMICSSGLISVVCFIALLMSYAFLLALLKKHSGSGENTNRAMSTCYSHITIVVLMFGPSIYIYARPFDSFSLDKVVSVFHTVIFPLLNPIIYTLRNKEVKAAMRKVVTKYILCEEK
In short: as §1

OR4M1 H277N V279L L284H = system: T5, OR4M1 H277N V279L L284H
T5 sequence (whole entry): T4 sequence (whole entry) with H277N, V279L, L284H
In short: as §1

OR4M2 (Homo sapiens) = biological target: T6, OR4M2 (Homo sapiens) (UniProt Q8NGB6)
T6 sequence (whole entry): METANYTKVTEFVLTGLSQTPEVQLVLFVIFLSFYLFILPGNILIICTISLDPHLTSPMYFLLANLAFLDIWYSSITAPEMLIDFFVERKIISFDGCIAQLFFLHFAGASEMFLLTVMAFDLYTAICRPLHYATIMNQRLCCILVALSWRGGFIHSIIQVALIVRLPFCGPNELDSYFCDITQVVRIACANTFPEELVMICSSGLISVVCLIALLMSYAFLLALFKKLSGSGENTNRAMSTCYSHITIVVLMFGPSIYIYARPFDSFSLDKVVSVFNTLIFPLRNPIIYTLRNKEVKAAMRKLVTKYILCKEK
In short: as §1

OR4N2 (Homo sapiens) = biological target: T7, OR4N2 (Homo sapiens) (UniProt Q8NGD1)
T7 sequence (whole entry): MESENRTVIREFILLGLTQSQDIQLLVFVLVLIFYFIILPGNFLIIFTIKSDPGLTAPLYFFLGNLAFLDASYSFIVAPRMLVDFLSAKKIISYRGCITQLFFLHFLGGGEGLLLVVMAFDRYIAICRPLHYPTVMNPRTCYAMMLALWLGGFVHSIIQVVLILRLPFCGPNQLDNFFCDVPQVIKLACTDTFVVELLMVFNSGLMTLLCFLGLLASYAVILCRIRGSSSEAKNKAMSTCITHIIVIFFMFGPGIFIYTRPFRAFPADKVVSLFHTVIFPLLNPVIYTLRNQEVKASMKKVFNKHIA
In short: as §1

OR4N2 A57V I76T = system: T8, OR4N2 A57V I76T
T8 sequence (whole entry): T7 sequence (whole entry) with A57V, I76T
In short: as §1

OR4N2 R260C F279L R290H = system: T9, OR4N2 R260C F279L R290H
T9 sequence (whole entry): T7 sequence (whole entry) with R260C, F279L, R290H
In short: as §1

OR4N2 [1] = system: T10, OR4N2
T10 sequence (whole entry): T7 sequence (whole entry) with I76T
In short: as §1

OR4N4 (Homo sapiens) = biological target: T11, OR4N4 (Homo sapiens) (UniProt Q8N0Y3)
T11 sequence (whole entry): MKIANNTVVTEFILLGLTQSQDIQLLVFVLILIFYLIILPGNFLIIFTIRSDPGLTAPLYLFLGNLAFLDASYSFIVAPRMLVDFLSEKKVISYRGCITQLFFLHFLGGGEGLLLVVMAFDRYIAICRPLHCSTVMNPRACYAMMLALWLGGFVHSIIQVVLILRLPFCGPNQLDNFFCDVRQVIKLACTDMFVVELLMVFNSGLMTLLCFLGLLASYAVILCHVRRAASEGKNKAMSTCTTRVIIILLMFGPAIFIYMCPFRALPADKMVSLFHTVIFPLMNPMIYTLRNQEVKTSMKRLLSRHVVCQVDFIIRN
In short: as §1

OR4N5 (Homo sapiens) = biological target: T12, OR4N5 (Homo sapiens) (UniProt Q8IXE1)
T12 sequence (whole entry): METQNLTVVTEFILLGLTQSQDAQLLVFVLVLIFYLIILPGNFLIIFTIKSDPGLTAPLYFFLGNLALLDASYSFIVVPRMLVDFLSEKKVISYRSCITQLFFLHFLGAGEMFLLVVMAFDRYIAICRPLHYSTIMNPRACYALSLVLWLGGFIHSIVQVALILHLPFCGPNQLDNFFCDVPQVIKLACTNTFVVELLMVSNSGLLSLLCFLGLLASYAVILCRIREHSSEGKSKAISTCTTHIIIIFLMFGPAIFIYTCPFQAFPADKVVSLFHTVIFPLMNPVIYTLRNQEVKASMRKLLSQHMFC
In short: as §1

OR4P4 (Homo sapiens) = biological target: T13, OR4P4 (Homo sapiens) (UniProt Q8NGL7)
T13 sequence (whole entry): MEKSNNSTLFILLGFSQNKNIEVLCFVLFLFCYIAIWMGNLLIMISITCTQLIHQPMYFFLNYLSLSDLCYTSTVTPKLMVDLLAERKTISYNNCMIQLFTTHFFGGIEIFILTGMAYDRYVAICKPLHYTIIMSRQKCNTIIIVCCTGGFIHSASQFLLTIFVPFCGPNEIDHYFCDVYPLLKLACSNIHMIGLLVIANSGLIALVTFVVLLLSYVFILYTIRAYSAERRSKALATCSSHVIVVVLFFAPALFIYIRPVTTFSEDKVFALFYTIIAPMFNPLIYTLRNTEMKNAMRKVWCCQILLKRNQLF
In short: as §1

OR4Q3 (Homo sapiens) = biological target: T14, OR4Q3 (Homo sapiens) (UniProt Q8NH05)
T14 sequence (whole entry): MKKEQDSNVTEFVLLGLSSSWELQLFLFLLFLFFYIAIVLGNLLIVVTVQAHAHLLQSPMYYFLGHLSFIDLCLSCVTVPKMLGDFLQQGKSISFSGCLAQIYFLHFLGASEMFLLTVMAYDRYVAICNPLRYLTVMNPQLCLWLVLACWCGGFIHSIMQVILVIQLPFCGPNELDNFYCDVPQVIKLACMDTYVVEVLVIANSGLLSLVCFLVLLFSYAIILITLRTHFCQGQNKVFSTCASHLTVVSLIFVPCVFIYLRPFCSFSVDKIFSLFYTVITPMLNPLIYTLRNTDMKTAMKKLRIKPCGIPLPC
In short: as §1

OR4Q3 T135A = system: T15, OR4Q3 T135A
T15 sequence (whole entry): T14 sequence (whole entry) with T135A
In short: as §1

OR4S1 (Homo sapiens) = biological target: T16, OR4S1 (Homo sapiens) (UniProt Q8NGB4)
T16 sequence (whole entry): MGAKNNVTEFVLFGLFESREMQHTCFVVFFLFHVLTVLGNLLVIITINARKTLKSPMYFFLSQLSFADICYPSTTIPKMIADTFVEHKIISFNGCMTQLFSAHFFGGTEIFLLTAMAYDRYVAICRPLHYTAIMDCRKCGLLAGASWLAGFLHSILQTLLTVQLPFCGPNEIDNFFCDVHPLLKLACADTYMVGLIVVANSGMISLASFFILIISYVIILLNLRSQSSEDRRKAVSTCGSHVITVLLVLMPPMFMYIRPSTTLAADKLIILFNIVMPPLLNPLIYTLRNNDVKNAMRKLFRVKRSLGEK
In short: as §1

OR4M2B (Homo sapiens) = OR4M2B (Homo sapiens) (UniProt A0A0X1KG70)
Sequence of OR4M2B (Homo sapiens) (A0A0X1KG70 whole entry): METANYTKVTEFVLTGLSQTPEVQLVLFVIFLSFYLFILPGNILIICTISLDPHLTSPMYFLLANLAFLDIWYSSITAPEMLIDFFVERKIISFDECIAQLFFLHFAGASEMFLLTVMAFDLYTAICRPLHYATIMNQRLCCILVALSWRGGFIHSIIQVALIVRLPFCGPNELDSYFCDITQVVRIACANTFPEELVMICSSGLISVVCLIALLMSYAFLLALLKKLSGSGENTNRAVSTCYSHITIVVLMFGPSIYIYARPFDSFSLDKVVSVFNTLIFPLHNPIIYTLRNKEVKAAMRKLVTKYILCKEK
In short: as §1

OR4N4C (Homo sapiens) = OR4N4C (Homo sapiens) (UniProt A0A096LPK9)
Sequence of OR4N4C (Homo sapiens) (A0A096LPK9 whole entry): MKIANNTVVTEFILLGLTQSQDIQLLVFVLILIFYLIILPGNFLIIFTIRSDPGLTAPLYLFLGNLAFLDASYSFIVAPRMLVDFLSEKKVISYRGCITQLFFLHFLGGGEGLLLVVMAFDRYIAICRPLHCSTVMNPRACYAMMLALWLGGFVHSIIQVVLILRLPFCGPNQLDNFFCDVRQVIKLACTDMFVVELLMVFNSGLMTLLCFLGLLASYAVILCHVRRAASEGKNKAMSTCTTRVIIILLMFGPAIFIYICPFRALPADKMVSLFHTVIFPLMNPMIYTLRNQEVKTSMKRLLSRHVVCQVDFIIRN
In short: as §1

OR4Q2 (Homo sapiens) = OR4Q2 (Homo sapiens) (UniProt P0C623)
Sequence of OR4Q2 (Homo sapiens) (P0C623 as listed by the source): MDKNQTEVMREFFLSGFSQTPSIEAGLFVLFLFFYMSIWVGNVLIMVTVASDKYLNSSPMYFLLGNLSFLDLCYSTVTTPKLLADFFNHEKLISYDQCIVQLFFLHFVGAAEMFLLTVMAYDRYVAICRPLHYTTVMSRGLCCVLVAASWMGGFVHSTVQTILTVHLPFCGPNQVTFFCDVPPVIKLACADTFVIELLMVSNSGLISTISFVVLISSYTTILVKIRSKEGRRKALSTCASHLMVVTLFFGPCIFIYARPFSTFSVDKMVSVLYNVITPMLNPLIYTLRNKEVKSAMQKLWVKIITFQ
In short: as §1

OR4N2 [2] = system: OR4N2; remark: listed apart in the source
In short: as §1
Target sequence in this assay (as listed by the source): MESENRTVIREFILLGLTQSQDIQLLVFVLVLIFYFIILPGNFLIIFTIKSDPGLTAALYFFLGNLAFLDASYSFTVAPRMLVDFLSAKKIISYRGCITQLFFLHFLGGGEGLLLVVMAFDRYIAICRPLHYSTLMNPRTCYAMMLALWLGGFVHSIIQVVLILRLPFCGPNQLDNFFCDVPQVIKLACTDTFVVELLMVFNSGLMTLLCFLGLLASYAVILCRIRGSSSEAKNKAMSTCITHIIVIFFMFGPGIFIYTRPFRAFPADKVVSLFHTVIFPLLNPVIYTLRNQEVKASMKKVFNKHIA

Measured: odorant receptor agonist call

CC1=NC(C)C(C)S1 (centres undefined)
not listed: OR4M2B (Homo sapiens) | OR4N4C (Homo sapiens) | OR4Q2 (Homo sapiens) | OR4N2 [2]
inactive: all other assays above

CC1=C(O)C(=O)C(C)O1 (centres undefined)
not listed: OR4M2B (Homo sapiens) | OR4N4C (Homo sapiens) | OR4Q2 (Homo sapiens) | OR4N2 [2]
inactive: all other assays above

Cc1cnc(C)c(C)n1
not listed: OR4M2B (Homo sapiens) | OR4N4C (Homo sapiens) | OR4Q2 (Homo sapiens) | OR4N2 [2]
inactive: all other assays above

CC(CO)CS (centres undefined)
inactive: OR4L1 (Homo sapiens) | OR4M1 (Homo sapiens) | OR4M2 (Homo sapiens) | OR4N2 (Homo sapiens) | OR4N4 (Homo sapiens) | OR4N5 (Homo sapiens) | OR4P4 (Homo sapiens) | OR4Q3 (Homo sapiens) | OR4S1 (Homo sapiens)

CCCCCCC=CCCC=O
not listed: OR4KH | OR4M2B (Homo sapiens) | OR4N4C (Homo sapiens) | OR4Q2 (Homo sapiens) | OR4N2 [2]
inactive: all other assays above

CCCCCC(S)C(C)CO (centres undefined)
inactive: OR4L1 (Homo sapiens) | OR4M1 (Homo sapiens) | OR4M2 (Homo sapiens) | OR4N2 (Homo sapiens) | OR4N4 (Homo sapiens) | OR4N5 (Homo sapiens) | OR4P4 (Homo sapiens) | OR4Q3 (Homo sapiens) | OR4S1 (Homo sapiens)

CCC1OC(C)=C(O)C1=O (centres undefined)
not listed: OR4M2B (Homo sapiens) | OR4N4C (Homo sapiens) | OR4Q2 (Homo sapiens) | OR4N2 [2]
inactive: all other assays above

CCC1OC(=O)C(O)=C1C (centres undefined)
not listed: OR4M2B (Homo sapiens) | OR4N4C (Homo sapiens) | OR4Q2 (Homo sapiens) | OR4N2 [2]
inactive: all other assays above

CC1CCCCCCCCCCCCC(=O)C1 (centres undefined)
not listed: OR4KH | OR4L1 | OR4M1 H277N V279L L284H | OR4N2 A57V I76T | OR4N2 R260C F279L R290H | OR4N2 [1] | OR4Q3 T135A | OR4N2 [2]
inactive: all other assays above

CC(=O)c1c(C)c([N+](=O)[O-])c(C(C)(C)C)c([N+](=O)[O-])c1C
not listed: OR4KH | OR4L1 | OR4M1 H277N V279L L284H | OR4N2 A57V I76T | OR4N2 R260C F279L R290H | OR4N2 [1] | OR4Q3 T135A | OR4N2 [2]
inactive: all other assays above

CCCCCC(=O)C(C)C(C)=O (centres undefined)
inactive: OR4L1 (Homo sapiens) | OR4M1 (Homo sapiens) | OR4M2 (Homo sapiens) | OR4N2 (Homo sapiens) | OR4N4 (Homo sapiens) | OR4N5 (Homo sapiens) | OR4P4 (Homo sapiens) | OR4Q3 (Homo sapiens) | OR4S1 (Homo sapiens)

O=c1ccc2ccccc2o1
inactive: OR4N2 (Homo sapiens) | OR4N2 [2] | OR4N2 [1]

CCCC(S)CCOC(C)=O (centres undefined)
not listed: OR4M2B (Homo sapiens) | OR4N4C (Homo sapiens) | OR4Q2 (Homo sapiens) | OR4N2 [2]
inactive: all other assays above

CCC(S)C(C)CO (centres undefined)
inactive: OR4L1 (Homo sapiens) | OR4M1 (Homo sapiens) | OR4M2 (Homo sapiens) | OR4N2 (Homo sapiens) | OR4N4 (Homo sapiens) | OR4N5 (Homo sapiens) | OR4P4 (Homo sapiens) | OR4Q3 (Homo sapiens) | OR4S1 (Homo sapiens)

CC1=C(O)C(=O)OC1C (centres undefined)
not listed: OR4M2B (Homo sapiens) | OR4N4C (Homo sapiens) | OR4Q2 (Homo sapiens) | OR4N2 [2]
inactive: all other assays above

CCCCC(S)C(C)CO (centres undefined)
inactive: OR4L1 (Homo sapiens) | OR4M1 (Homo sapiens) | OR4M2 (Homo sapiens) | OR4N2 (Homo sapiens) | OR4N4 (Homo sapiens) | OR4N5 (Homo sapiens) | OR4P4 (Homo sapiens) | OR4Q3 (Homo sapiens) | OR4S1 (Homo sapiens)
